Results: ChEMBL document CHEMBL1143221, “Two-carbon-elongated HIV-1 protease inhibitors with a tertiary-alcohol-containing transition-state mimic” (J Med Chem, 2008)

How the values were obtained:
[1] = Permeability from apical to basolateral side of human Caco-2 cell membrane; format: ADME, cell-based
[2] = Cytotoxicity against human MT4 cells; format: cell-based
Protease = Protease (Human immunodeficiency virus 1, UniProt Q9YQ12); assay: Inhibition of HIV1 protease expressed in Escherichia coli
[3] = system: Human immunodeficiency virus 1; assay: Antiviral activity against HIV1 in MT4 cells by XTT assay; format: functional, organism-based; details: Human immunodeficiency virus 1, MT4
[4] = Metabolic stability in human liver microsomes after 30 mins; format: ADME, Microsome; details: read-out: Stability
Outline: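 Test compound incubated with human liver microsomes for 30 min at 37 °C. Read-out is percent parent compound remaining.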

Chain of Protease (Q9YQ12 whole entry): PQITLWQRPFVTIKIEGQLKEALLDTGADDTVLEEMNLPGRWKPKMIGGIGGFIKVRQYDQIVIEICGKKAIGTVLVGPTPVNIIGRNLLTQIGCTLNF

SMILES | Papp A→B [1] | Ki (Protease) | remaining at 0.5 h [4] | CC50 [2] | EC50 [3]
COC(=O)N[C@H](C(=O)NN(CCC[C@@](O)(Cc1ccccc1)C(=O)N[C@H]1c2ccccc2C[C@H]1O)Cc1ccc(N2CCOCC2)cc1)C(C)(C)C |  | 3.6 nM |  | > 10000 nM | 500 nM
COC(=O)N[C@H](C(=O)NN(Cc1ccc(Br)cc1)C[C@](O)(Cc1ccccc1)C(=O)N[C@H]1c2ccccc2C[C@H]1O)C(C)(C)C |  |  |  |  | 1100 nM
COC(=O)N[C@H](C(=O)NN(CCC[C@@](O)(Cc1ccccc1)C(=O)N[C@H]1c2ccccc2C[C@H]1O)Cc1ccc(CN2CCOCC2)cc1)C(C)(C)C |  | 11 nM |  | > 10000 nM | 880 nM
COC(=O)N[C@H](C(=O)NN(CCC[C@@](O)(Cc1ccccc1)C(=O)N[C@H]1c2ccccc2C[C@H]1O)Cc1ccc(-c2ccncc2)cc1)C(C)(C)C | < 20 ×10⁻⁶ cm/s | 2.8 nM | 94% | > 10000 nM | 170 nM
COC(=O)N[C@H](C(=O)NN(CCC[C@@](O)(Cc1ccccc1)C(=O)N[C@H]1c2ccccc2C[C@H]1O)Cc1ccc(-c2ccccc2)cc1)C(C)(C)C | > 20 ×10⁻⁶ cm/s | 7.3 nM |  | 7500 nM | 780 nM
COC(=O)N[C@H](C(=O)NN(CCC[C@@](O)(Cc1ccccc1)C(=O)N[C@H]1c2ccccc2C[C@H]1O)Cc1ccc(-c2cncnc2)cc1)C(C)(C)C |  | 2.4 nM |  | > 10000 nM | 220 nM
COC(=O)N[C@H](C(=O)NN(CCC[C@@](O)(Cc1ccccc1)C(=O)N[C@H]1c2ccccc2C[C@H]1O)Cc1ccc(OCc2cnc(Cl)s2)cc1)C(C)(C)C |  |  |  | > 10000 nM | 600 nM
COC(=O)N[C@H](C(=O)NN(Cc1ccc(-c2cccnc2)cc1)C[C@](O)(Cc1ccccc1)C(=O)N[C@H]1c2ccccc2C[C@H]1O)C(C)(C)C |  |  |  | > 10000 nM | 180 nM
COC(=O)N[C@H](C(=O)NN(CCC[C@@](O)(Cc1ccccc1)C(=O)N[C@H]1c2ccccc2C[C@H]1O)Cc1ccc(-c2cccnc2)cc1)C(C)(C)C | < 20 ×10⁻⁶ cm/s | 3.6 nM | 94% | > 10000 nM | 190 nM
COC(=O)N[C@H](C(=O)NN(CCC[C@@](O)(Cc1ccccc1)C(=O)N[C@H]1c2ccccc2C[C@H]1O)Cc1ccc(-c2nc(C(C)(C)C)cs2)cc1)C(C)(C)C |  | 24 nM |  | > 10000 nM | 1000 nM
COC(=O)N[C@H](C(=O)NN(CCC[C@](Cc1ccccc1)(O[Si](C)(C)C(C)(C)C)C(=O)N[C@H]1c2ccccc2C[C@H]1O)Cc1ccc(Br)cc1)C(C)(C)C |  | 190 nM |  | 5800 nM | > 10000 nM
COC(=O)N[C@H](C(=O)NN(CCC[C@](Cc1ccccc1)(O[Si](C)(C)C(C)(C)C)C(=O)N[C@H]1c2ccccc2C[C@H]1O[Si](C)(C)C(C)(C)C)Cc1ccc(Br)cc1)C(C)(C)C |  | 980 nM |  | > 10000 nM | > 10000 nM
COC(=O)N[C@H](C(=O)NN(Cc1ccc(Br)cc1)C(=O)CC[C@@](O)(Cc1ccccc1)C(=O)N[C@H]1c2ccccc2C[C@H]1O)C(C)(C)C |  |  |  | > 10000 nM | > 10000 nM
COC(=O)N[C@H](C(=O)NN(CCC[C@@](O)(Cc1ccccc1)C(=O)N[C@H]1c2ccccc2C[C@H]1O)Cc1ccc(-c2cn3ccsc3n2)cc1)C(C)(C)C |  | 2.3 nM |  | > 10000 nM | 480 nM
COC(=O)N[C@H](C(=O)NN(CCC[C@@](O)(Cc1ccccc1)C(=O)N[C@H]1c2ccccc2C[C@H]1O)CC(C)C)C(C)(C)C |  | 6.8 nM |  | > 10000 nM | 1800 nM
COC(=O)N[C@H](C(=O)NN(CCC[C@@](O)(Cc1ccccc1)C(=O)N[C@H]1c2ccccc2C[C@H]1O)Cc1ccc(-c2ccccn2)cc1)C(C)(C)C |  | 2.8 nM |  | > 10000 nM | 470 nM
CC(C)(C)NC(=O)[C@@H]1CN(Cc2cccnc2)CCN1C[C@@H](O)C[C@@H](Cc1ccccc1)C(=O)N[C@H]1c2ccccc2C[C@H]1O |  |  |  |  | 41 nM
COC(=O)N[C@H](C(=O)N[C@@H](Cc1ccccc1)[C@@H](O)CN(Cc1ccc(-c2ccccn2)cc1)NC(=O)[C@@H](NC(=O)OC)C(C)(C)C)C(C)(C)C [ATAZANAVIR] |  | 2.7 nM |  |  | 3.9 nM

Now from value to compound, other results behind:

Papp A→B [1] | Ki (Protease) | remaining at 0.5 h [4] | SMILES | CC50 [2] | EC50 [3]
> 20 ×10⁻⁶ cm/s | 420 nM |  | COC(=O)N[C@H](C(=O)NN(CCC[C@](O)(Cc1ccccc1)C(=O)N[C@H]1c2ccccc2C[C@H]1O)Cc1ccc(Br)cc1)C(C)(C)C | > 10000 nM | > 10000 nM
< 20 ×10⁻⁶ cm/s | 5.7 nM |  | COC(=O)N[C@H](C(=O)NN(CCC[C@@](O)(Cc1ccccc1)C(=O)N[C@H]1c2ccccc2C[C@H]1O)Cc1ccccc1)C(C)(C)C | > 10000 nM | 1200 nM
> 20 ×10⁻⁶ cm/s |  |  | COC(=O)N[C@H](C(=O)NN(CCC[C@@](O)(Cc1ccccc1)C(=O)N[C@H]1c2ccccc2C[C@H]1O)Cc1ccc(Br)cc1)C(C)(C)C | > 10000 nM | 850 nM
 | 2.9 nM |  | COC(=O)N[C@H](C(=O)NN(CCC[C@@](O)(Cc1ccccc1)C(=O)N[C@H]1c2ccccc2C[C@H]1O)Cc1ccc(C#N)cc1)C(C)(C)C | > 10000 nM | 1200 nM
 | 4.5 nM |  | COC(=O)N[C@H](C(=O)NN(CCC[C@@](O)(Cc1ccccc1)C(=O)N[C@H]1c2ccccc2C[C@H]1O)Cc1ccc(I)cc1)C(C)(C)C | > 10000 nM | 820 nM
 | 4.9 nM |  | COC(=O)N[C@H](C(=O)NN(CCC[C@@](O)(Cc1ccccc1)C(=O)N[C@H]1c2ccccc2C[C@H]1O)Cc1ccc(N(C)C)cc1)C(C)(C)C | > 10000 nM | 980 nM
 | 3.4 nM |  | COC(=O)N[C@H](C(=O)NN(CCC[C@@](O)(Cc1ccccc1)C(=O)N[C@H]1c2ccccc2C[C@H]1O)Cc1ccc(Cl)cc1)C(C)(C)C | > 10000 nM | 910 nM
> 20 ×10⁻⁶ cm/s | 2.3 nM |  | COC(=O)N[C@H](C(=O)NN(CCC[C@@](O)(Cc1ccccc1)C(=O)N[C@H]1c2ccccc2C[C@H]1O)Cc1ccc(-c2nccs2)cc1)C(C)(C)C | > 10000 nM | 210 nM
 | 3.5 nM |  | COC(=O)N[C@H](C(=O)NN(CCC[C@@](O)(Cc1ccccc1)C(=O)N[C@H]1c2ccccc2C[C@H]1O)Cc1ccc(-c2csc(C)n2)cc1)C(C)(C)C | > 10000 nM | 510 nM
 | 3.6 nM |  | COC(=O)N[C@H](C(=O)NN(CCC[C@@](O)(Cc1ccccc1)C(=O)N[C@H]1c2ccccc2C[C@H]1O)Cc1ccc(-c2noc(C)n2)cc1)C(C)(C)C | > 10000 nM | 190 nM
 | 10 nM |  | COC(=O)N[C@H](C(=O)NN(CCC[C@@](O)(Cc1ccccc1)C(=O)N[C@H]1c2ccccc2C[C@H]1O)Cc1ccc(-c2ccsc2)cc1)C(C)(C)C | > 10000 nM | 560 nM
 | 3.3 nM |  | COC(=O)N[C@H](C(=O)NN(CCC[C@@](O)(Cc1ccccc1)C(=O)N[C@H]1c2ccccc2C[C@H]1O)Cc1ccc(-n2ccnc2)cc1)C(C)(C)C | > 10000 nM | 170 nM
 | 6.7 nM |  | COC(=O)N[C@H](C(=O)NN(CCC[C@@](O)(Cc1ccccc1)C(=O)N[C@H]1c2ccccc2C[C@H]1O)Cc1ccc(F)cc1)C(C)(C)C | > 10000 nM | 980 nM
